Values after ≈ are worked out from the molar mass of the structure shown. Active and inactive are the calls of the source. The rule behind the calls is not given here.
Experiments:
[1] = Cytotoxicity in HREC assessed as reduction in cell viability incubated for 24 hrs by MTT assay; assay type: functional; conditions: Homo sapiens
Method in brief: (§1)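 HREC viability measured by MTT test after compound exposure for 24, 48, 72 or 96 h, with concentrations up to 200 μM.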

[2] = Suppression of VEGF-A-induced angiogenesis in HREC assessed as reduction of the ramification number at 5 uM incubated for 24 hrs by Matrigel based tube formation assay; assay type: functional, Homo sapiens; design: scale not given: the % may be the effect or the level left
Method in brief: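 HRECs plated on Matrigel in the presence of VEGF-A. Emerging branch points (ramification number) from tube formation were quantified by phase-contrast imaging.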

[3] = system: HREC; test: Suppression of VEGF-A-induced angiogenesis in HREC assessed as reduction of the ramification number at 5 uM incubated for 24 hrs in presence of 2 uM sigma2 selective antagonist AC927 by Matrigel based tube formation assay; assay type: functional, tissue-based; conditions: Homo sapiens
Method in brief: (§2)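 HREC were plated on Matrigel with VEGF-A stimulation. Emerging branch points (ramifications) from cell bodies were counted by phase-contrast imaging.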

[4] = Suppression of VEGF-A-induced pro-angiogenesis in HREC assessed as alive cell number count at 5 uM incubated for 24 hrs by Trypan blue dye exclusion assay (reference value: 52%); assay type: functional, Homo sapiens
[5] = Stability in pH 7.4 buffer by HPLC analysis; assay type: physicochemical
Method in brief: (§3)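 Chemical stability was tested at 37 °C in aqueous buffer at pH 1.3 (non-enzymatic simulated gastric fluid) or pH 7.4.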

[6] = Cytotoxicity in HREC assessed as reduction in cell viability at 5 uM incubated for 72 hrs by MTT assay; assay type: functional, Homo sapiens; method in brief: as §1
[7] = system: HREC; test: Suppression of VEGF-A-induced cell migration in HREC assessed as effect on crossing cells count at 5 uM incubated for 24 to 72 hrs in presence of 1 to 2 uM sigma2 receptor antagonist AC927 by wound healing assay; assay type: functional; conditions: Homo sapiens, time 24-72 hrs
[8] = system: HREC; test: Suppression of VEGF-A-induced cell migration in HREC assessed as effect on crossing cells count at 5 uM incubated for 24 to 72 hrs in presence of 1 to 2 uM sigma1 selective agonist (+)-pentazocine by wound healing assay; assay type: functional; conditions: Homo sapiens, time 24-72 hrs
Method in brief: (§4)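 A scratch wound was made in a confluent HREC monolayer, which was then kept in 1% FBS medium, either basal or with VEGF-A 80 ng/mL. (+)-Pentazocine (1 or 2 μM) was added where indicated. Wound-edge cell advancement was scored as a percentage at 24 and 72 h after the scratch.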

[9] = Displacement of [3H]-DTG from sigma2 receptor in guinea pig brain membranes by scintillation counting; assay type: cell membranes, Cavia porcellus, Cell membrane
[10] = (§5) Suppression of VEGF-A-induced cell migration in HREC assessed as crossing cells count at 5 uM incubated for 24 hrs by wound healing assay (reference value: 63%); assay type: functional, Homo sapiens
[11] = biological target: D(3) dopamine receptor (Rattus norvegicus, UniProt P19020); test: Displacement of [3H]-7-OH-DPAT from DRD3 in rat olfactory tubercle by scintillation counting; assay type: tissue-based
[12] = (§6) Cytotoxicity in HREC assessed as reduction in cell counts at 5 uM incubated for 72 hrs under basal conditions by Trypan blue dye exclusion assay; assay type: functional, Homo sapiens; design: scale not given: the % may be the effect or the level left
Method in brief: (§7)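 HRECs grown in medium with 1% FBS under basal conditions, no VEGF-A. Exposure 24 or 72 h. Read-out is the count of live cells excluding dye in a Trypan blue exclusion test.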

[13] = biological target: D(2) dopamine receptor (Rattus norvegicus, UniProt P61169); test: Displacement of [3H]-spiperone from DRD2 in rat striatum by scintillation counting; assay type: tissue-based
[14] = Solubility in water incubated for 1 hr by HPLC analysis; assay type: physicochemical
[15] = Cytotoxicity in HREC assessed as reduction in cell viability incubated for 72 hrs by MTT assay; assay type: functional; conditions: Homo sapiens
Method in brief: (§8)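 HREC were exposed to the test agent for 24, 48, 72 or 96 h. Viability was measured by MTT, and IC50 values were derived for each time point.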

[16] = Cytotoxicity in HREC assessed as reduction in cell viability incubated for 48 hrs by MTT assay; assay type: functional; conditions: Homo sapiens; method in brief: as §8
[17] = system: HREC; test: Cytotoxicity in HREC assessed as reduction in cell viability at 5 uM incubated for 72 hrs in presence of 1 uM sigma1 selective agonist (+)-pentazocine by MTT assay; assay type: functional; conditions: Homo sapiens
Method in brief: (§9)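 HREC were co-incubated for 72 h with the test agent plus either the σ1 agonist (+)-pentazocine (1 μM) or the σ2 ligand AC927 (1 μM). Viability was read by MTT test.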

[18] = biological target: Sigma non-opioid intracellular receptor 1 (Cavia porcellus, UniProt Q60492); test: Displacement of [3H]-pentazocine from sigma1 receptor in guinea pig brain membranes by scintillation counting; assay type: cell membranes, Cell membrane
[19] = Suppression of VEGF-A-induced pro-angiogenesis in HREC assessed as alive cell number count at 5 uM incubated for 72 hrs by Trypan blue dye exclusion assay (reference value: 42%); assay type: functional, Homo sapiens
[20] = Cytotoxicity in HREC assessed as reduction in cell viability at 5 uM incubated for 72 hrs in presence of 1 uM sigma2 receptor antagonist AC927 by MTT assay; assay type: functional, Homo sapiens
Method in brief: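 HRECs co-incubated with compound and the σ2 ligand AC927 (1 μM) for 72 h. Cell viability read by MTT test.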

[21] = (§10) Cytotoxicity in HREC assessed as reduction in cell counts at 5 uM incubated for 24 hrs under basal conditions by Trypan blue dye exclusion assay; assay type: functional, Homo sapiens; design: scale not given: the % may be the effect or the level left; method in brief: as §7
[22] = system: HREC; test: Effect on cell migration of in HREC at 5 uM incubated for 24 to 72 hrs by wound healing assay; assay type: functional; conditions: Homo sapiens, time 24-72 hrs; method in brief: as §4
[23] = Stability in rat plasma assessed as compound hydrolysis at 37 degC by HPLC analysis; assay type: ADME, cell-free
Method in brief: (§11)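 Compound was incubated in rat or human plasma, and ester hydrolysis was followed. The rate was expressed as the observed rate constant kobs.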

[24] = system: HREC; test: Suppression of VEGF-A-induced angiogenesis in HREC assessed as reduction of the ramification number at 5 uM incubated for 24 hrs in presence of 2 uM sigma1 selective agonist (+)-pentazocine by Matrigel based tube formation assay; assay type: functional, tissue-based; conditions: Homo sapiens; method in brief: as §2
[25] = Cytotoxicity in HREC assessed as reduction in cell viability at 5 uM incubated for 24 hrs by MTT assay; assay type: functional, Homo sapiens; method in brief: as §1
[26] = Cytotoxicity in HREC assessed as reduction in cell viability incubated for 96 hrs by MTT assay; assay type: functional; conditions: Homo sapiens; method in brief: as §8
[27] = Stability in human plasma assessed as compound hydrolysis at 37 degC by HPLC analysis; assay type: ADME, cell-free; method in brief: as §11
[28] = biological target: Histone deacetylase (Homo sapiens) (UniProt Q13547+O15379+Q9UBN7+Q92769+Q9UQL6+Q8WUI4+Q9BY41+Q96DB2+P56524+Q9UKV0+Q969S8); test: Inhibition of HDAC in human HeLa cell extracts at 5 uM using fluorescently labeled HDAC substrate
[29] = (§12) Suppression of VEGF-A-induced cell migration in HREC assessed as crossing cells count at 5 uM incubated for 72 hrs by wound healing assay (reference value: 26%); assay type: functional, Homo sapiens
[30] = Stability in pH 1.3 buffer by HPLC analysis; assay type: physicochemical; method in brief: as §3
[31] = system: HREC; test: Cytotoxicity in HREC assessed as reduction in cell viability by MTT assay; assay type: functional; conditions: Homo sapiens, TDE = time-dependent effect; method in brief: as §8
[32] = system: HREC; test: as §5; assay type: functional; conditions: Homo sapiens
[33] = system: HREC; test: as §6; assay type: functional; conditions: Homo sapiens; method in brief: as §7
[34] = system: HREC; test: Cytotoxicity in HREC assessed as reduction in cell viability at 20 uM incubated for 72 hrs in presence of 1 uM sigma2 receptor antagonist AC927 by MTT assay; assay type: functional; conditions: Homo sapiens; method in brief: as §9
[35] = system: HREC; test: as §10; assay type: functional; conditions: Homo sapiens; method in brief: as §7
[36] = system: HREC; test: Cytotoxicity in HREC assessed as reduction in cell viability at 20 uM incubated for 72 hrs in presence of 1 uM sigma1 selective agonist (+)-pentazocine by MTT assay; assay type: functional; conditions: Homo sapiens; method in brief: as §9
[37] = Cytotoxicity in HREC assessed as reduction in cell viability at 20 uM incubated for 72 hrs by MTT assay; assay type: functional, Homo sapiens; method in brief: as §1
[38] = Cytotoxicity in HREC assessed as reduction in cell viability at 200 uM incubated for 24 hrs by MTT assay; assay type: functional, Homo sapiens; method in brief: as §1
[39] = system: HREC; test: as §12; assay type: functional; conditions: Homo sapiens

D(3) dopamine receptor, sequence (P19020 whole entry): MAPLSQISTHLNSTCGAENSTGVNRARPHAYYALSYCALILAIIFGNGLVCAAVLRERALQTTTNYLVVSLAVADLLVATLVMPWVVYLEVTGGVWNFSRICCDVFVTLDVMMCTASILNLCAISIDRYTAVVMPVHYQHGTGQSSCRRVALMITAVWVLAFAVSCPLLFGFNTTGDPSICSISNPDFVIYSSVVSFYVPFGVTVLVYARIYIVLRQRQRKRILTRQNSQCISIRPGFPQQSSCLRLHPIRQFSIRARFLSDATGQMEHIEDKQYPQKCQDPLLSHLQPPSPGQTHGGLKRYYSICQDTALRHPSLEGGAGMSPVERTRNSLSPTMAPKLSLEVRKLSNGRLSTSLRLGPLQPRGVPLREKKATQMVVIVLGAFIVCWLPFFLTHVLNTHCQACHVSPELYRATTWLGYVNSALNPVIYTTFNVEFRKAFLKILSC
D(2) dopamine receptor, sequence (P61169 whole entry): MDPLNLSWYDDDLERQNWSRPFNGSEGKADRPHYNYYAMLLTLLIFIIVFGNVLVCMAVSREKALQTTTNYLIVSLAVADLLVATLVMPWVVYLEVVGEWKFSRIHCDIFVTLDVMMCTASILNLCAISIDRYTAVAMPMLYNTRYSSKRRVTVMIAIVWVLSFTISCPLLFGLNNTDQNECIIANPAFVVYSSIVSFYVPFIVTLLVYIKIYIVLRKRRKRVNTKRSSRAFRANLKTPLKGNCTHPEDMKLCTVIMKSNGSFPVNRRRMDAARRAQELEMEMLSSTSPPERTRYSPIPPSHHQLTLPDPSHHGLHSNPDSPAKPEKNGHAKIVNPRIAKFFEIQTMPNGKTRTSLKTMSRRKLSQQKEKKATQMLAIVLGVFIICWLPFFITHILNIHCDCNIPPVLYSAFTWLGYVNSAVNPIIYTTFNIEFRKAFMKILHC
Sigma non-opioid intracellular receptor 1, sequence (Q60492 whole entry): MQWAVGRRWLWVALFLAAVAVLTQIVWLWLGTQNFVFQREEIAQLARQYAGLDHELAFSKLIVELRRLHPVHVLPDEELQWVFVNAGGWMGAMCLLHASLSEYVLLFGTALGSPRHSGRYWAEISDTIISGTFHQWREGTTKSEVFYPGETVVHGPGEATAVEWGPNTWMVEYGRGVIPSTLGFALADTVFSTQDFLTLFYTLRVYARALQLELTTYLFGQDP

What does the source list for `CCCC(CCC)C(=O)OC(CCCN1CCC(O)(c2ccc(Cl)cc2)CC1)c1ccc(F)cc1` (racemic)?
IC50 ([1]; read-out: IC50): 10.5 µM; IC50 ([1]; read-out: pIC50 (converted)): 10.5 µM; Activity [2]: 67%; Activity [3]: Active; Activity [4]: 28%; half-life [5]: 134 h; Activity [6]: 25%; Activity [7]: Active; Activity [8]: inactive; Ki [9]: 0.124 µM; Activity [10]: 55%; Ki [11]: > 5 µM; Activity [12]: 52%; Ki [13]: > 5 µM; solubility at 1 h [14]: 1400 µg/mL (≈ 2780 µM); IC50 ([15]; read-out: IC50): 10.1 µM; IC50 ([15]; read-out: pIC50 (converted)): 10.1 µM; IC50 ([16]; read-out: IC50): 11.1 µM; IC50 ([16]; read-out: pIC50 (converted)): 11.1 µM; Activity [17]: inactive; Ki [18]: 0.013 µM; Activity [19]: 30%; Activity [20]: 18%; Activity [21]: 32%; Activity [22]: inactive; Stabilty [23]: Unstable; Activity [24]: inactive; Activity [25]: 28%; IC50 ([26]; read-out: IC50): 10.6 µM; IC50 ([26]; read-out: pIC50 (converted)): 10.6 µM; Stabilty [27]: Stable; inhibition [28]: inactive; Activity [29]: 24%; half-life [30]: 129 h

For `OC(CCCN1CCC(O)(c2ccc(Cl)cc2)CC1)c1ccc(F)cc1` (racemic) [HYDROXYHALOPERIDOL], which Activity [31] is on record?
The Activity was “Tde”.

And the IC50 ([1]; read-out: IC50)?
Its IC50 is over 200 µM.

What about the Ki [9] of the same compound?
Its Ki is 0.0024 µM.

What about the Activity [32] of the same compound?
Its Activity is “inactive”.

What about the Ki [11] of the same compound?
Its Ki is 1.02 µM.

And the Activity [33]?
Its Activity is “inactive”.

What about the Activity [34] of the same compound?
Its Activity is “inactive”.

What about the IC50 ([15]; read-out: IC50) of the same compound?
Its IC50 is 68.7 µM.

What about the IC50 ([15]; read-out: pIC50 (converted)) of the same compound?
Its IC50 is 68.7 µM.

What about the IC50 ([16]; read-out: IC50) of the same compound?
Its IC50 is 128 µM.

What about the IC50 ([16]; read-out: pIC50 (converted)) of the same compound?
Its IC50 is 128 µM.

And the Activity [35]?
The Activity was “inactive”.

And the Activity [22]?
The Activity was “inactive”.

What about the IC50 ([26]; read-out: IC50) of the same compound?
Its IC50 is 56.6 µM.

And the IC50 ([26]; read-out: pIC50 (converted))?
The IC50 was 56.6 µM.

What about the Activity [36] of the same compound?
Its Activity is “inactive”.

What about the Activity [37] of the same compound?
The Activity was 29%.

And the Activity [38]?
Its Activity is under 50%.

What about the Activity [39] of the same compound?
The Activity was “inactive”.

Source: ChEMBL document CHEMBL4680086, “Antiangiogenic Effect of (±)-Haloperidol Metabolite II Valproate Ester [(±)-MRJF22] in Human Microvascular Retinal Endothelial Cells” (J Med Chem, 2016)
